Experimental data pooled from the literature.
Lines come from different studies, so protocols differ.
Cell line: MCF7
Observed: cell growth or viability

SMILES	method	tested at	time	quantity	value
CC(=O)c1nn(-c2ccc(C)cc2)/c(=N/N=C(\C)c2ccc(NC(=O)c3ccccc3)cc2)s1	MTT	10 µM		viability	6.47%
O=C(Nc1ccccc1)Nc1ccc(Oc2nnc(-c3ccc(Cl)cc3)c3ccccc23)cc1	MTT	10 µM	24 h	viability	5.36%
COc1ccc(-c2cc(-c3ccc(C)cc3)nc3[nH]c(=O)[nH]c(=O)c23)cc1OC	MTT		48 h	IC50	26.6 µM
COc1ccc(CNC[C@](O)(COCc2ccc(OC)cc2)[C@@H]2CC[C@@H](C)C[C@H]2OCc2ccc(OC)cc2)cc1	MTT	10 µM	72 h	inhibition	101%
O=C(NO)c1ccc(CNc2nc3cccc(-c4ccc5c(c4)OCO5)n3n2)cc1	SRB			GI50	0.65 µM
CC(=NNC(N)=S)c1ccc(Nc2nnc(-c3ccc(Cl)cc3)c3ccccc23)cc1	MTT	0.156 µM		cell death	49.5%
CCOC(=O)c1nn(-c2cccc(Cl)c2)/c(=N/N=C(\C)c2ccc(NC(=O)c3ccccc3)cc2)s1	MTT	2.5 µM		viability	2.67%
O=C(Nc1ccc(Oc2nnc(-c3ccc(Cl)cc3)c3ccccc23)cc1)c1ccccc1	MTT	0.625 µM	24 h	viability	3.76%
C[C@@H]1CC[C@@H]([C@](C)(O)CNCc2ccccc2)[C@H](OCc2ccccc2)C1	MTT	10 µM	72 h	inhibition	97.6%
COc1cccc2c1C(=O)c1c(O)c3c(c(O)c1C2=O)C[C@@](O)(C(=O)CO)C[C@@H]3O[C@H]1C[C@H](N)[C@H](O)[C@H](C)O1	MTT			GI50	7.32 µM
COc1ccccc1CNC[C@@](C)(O)[C@@H]1CC[C@@H](C)C[C@H]1OCc1ccccc1	MTT	10 µM	72 h	inhibition	46.9%
CC(=NNC(=O)c1ccccc1Cl)c1ccc(Nc2nnc(-c3ccc(Cl)cc3)c3ccccc23)cc1	MTT	0.312 µM	24 h	viability	99.9%
COc1ccc(-c2cc(-c3ccc(C)cc3)nc3c2c(=O)n(C)c(=O)n3C)cc1OC	MTT		48 h	IC50	29.5 µM
C[C@@H]1CC[C@@H]([C@@](O)(CNCc2cccc3ccccc23)COCc2ccccc2)[C@H](OCc2ccccc2)C1	MTT	30 µM	72 h	inhibition	90.7%
CCOC(=O)c1nn(-c2cccc(Cl)c2)/c(=N/N=C(\C)c2ccc(NC(=O)c3ccc(Cl)cc3)cc2)s1	MTT	0.625 µM		viability	3.92%
C=C(COCc1ccc(OC)cc1)[C@@H]1CC[C@@H](C)C[C@H]1OCc1ccc(OC)cc1	MTT	30 µM	72 h	inhibition	24%
CC(=NNC(=S)Nc1ccccc1)c1ccc(Nc2nnc(-c3ccc(Cl)cc3)c3ccccc23)cc1	MTT	10 µM	24 h	viability	3.45%
CC(=O)c1nn(-c2ccccc2Cl)/c(=N/N=C(\C)c2ccc(NC(=O)c3ccccc3)cc2)s1	MTT	0.625 µM		viability	6.6%
C[C@@H]1CC[C@@H]([C@](C)(O)CNCc2ccc(F)cc2)[C@H](OCc2ccccc2)C1	MTT	30 µM	72 h	inhibition	73.8%
CC(=NNC(=O)c1ccccc1)c1ccc(Nc2nnc(-c3ccc(Cl)cc3)c3ccccc23)cc1	MTT	0.625 µM		cell death	1.42%
